This assay concerns the target T1, Prostaglandin G/H synthase 1 (Ovis aries, UniProt P05979).
T1 sequence (P05979 whole entry): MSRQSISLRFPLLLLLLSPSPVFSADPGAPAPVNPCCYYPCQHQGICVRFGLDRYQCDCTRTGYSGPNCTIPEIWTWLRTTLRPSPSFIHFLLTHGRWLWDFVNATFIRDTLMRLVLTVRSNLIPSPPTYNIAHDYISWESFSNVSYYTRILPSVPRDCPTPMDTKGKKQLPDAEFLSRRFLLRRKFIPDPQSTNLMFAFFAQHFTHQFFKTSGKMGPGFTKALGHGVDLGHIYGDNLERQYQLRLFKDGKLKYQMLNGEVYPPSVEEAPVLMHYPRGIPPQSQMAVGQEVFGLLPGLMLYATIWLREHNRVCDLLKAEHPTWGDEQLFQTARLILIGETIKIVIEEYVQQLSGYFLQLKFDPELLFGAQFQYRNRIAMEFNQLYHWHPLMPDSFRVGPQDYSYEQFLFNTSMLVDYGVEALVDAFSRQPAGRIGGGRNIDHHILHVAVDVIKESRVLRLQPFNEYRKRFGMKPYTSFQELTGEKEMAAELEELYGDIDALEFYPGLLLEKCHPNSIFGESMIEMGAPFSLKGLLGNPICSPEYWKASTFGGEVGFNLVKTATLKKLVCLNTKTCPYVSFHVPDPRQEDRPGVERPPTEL
The assay is described as follows: Reversible competitive inhibition of prostaglandin G/H synthase 1. An outline of the steps:
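Ovine seminal vesicle COX-1, purified to >95% (Coomassie SDS-PAGE) and hematin-reconstituted. Coupled cyclooxygenase-peroxidase assay at 22 °C in 0.1 M Tris–HCl pH 8.0, read as TMPD oxidation after arachidonic acid start. Initial rates were taken because the enzyme auto-inactivates. Hydrogen-peroxide-initiated controls checked for peroxidase inhibition.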
`CC(C(=O)N(C)C)c1ccc(-c2ccccc2)cc1` (stereo not given): the IC50 is 4.8 µM.
As for `CC(C(=O)N(C)C)c1ccc(-c2ccccc2)c(F)c1` (stereo not given), the IC50 is 215 µM.
Compound `COC(=O)C(C)c1ccc(-c2ccccc2)c(F)c1` (stereo not given) gave a 50% inhibitory concentration (IC50) of 210 µM.
Next, `COC(=O)C(C)c1ccc(-c2ccccc2)cc1` (stereo not given): 28.5 µM.
In the case of `CC(C)Cc1ccc(C(C)C(=O)O)cc1Br` (stereo not given), the IC50 is 0.11 µM.
Take `CC(C(N)=O)c1ccc(-c2ccccc2)cc1` (stereo not given): the IC50 stood at 64.5 µM.
As for `CC(C(N)=O)c1ccc(-c2ccccc2)c(F)c1` (stereo not given), the IC50 came to 8.3 µM.
`CNC(=O)C(C)c1ccc(-c2ccccc2)cc1` (stereo not given) yielded an IC50 of 19.5 µM.
In the case of `CC(C)Cc1ccc(C(C)C(=O)O)cc1[N+](=O)[O-]` (stereo not given), the IC50 is 59 µM.
As for `CNC(=O)C(C)c1ccc(-c2ccccc2)c(F)c1` (stereo not given), the IC50 was 24 µM.

These data come from ChEMBL document CHEMBL1137939, “Manipulation of kinetic profiles in 2-aryl propionic acid cyclooxygenase inhibitors” (Bioorg Med Chem Lett, 2004).
